Screening data deposited in PubChem by several laboratories.
MCL1 BIM primary – inhibitors of MCL1 binding to BIM-BH3, primary screen, biochemical, fluorescence polarization; actives 0.68% (n = 320,000); inhibition, % at 10.9 µM; Induced myeloid leukemia cell differentiation protein Mcl-1 (Homo sapiens), Q07820; GST-MCL1 / FITC-Bim-BH3 fluorescence polarization; AID 2057, 2009;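 active = inhibition above the mean inhibition of all tested compounds plus 3 SD, set per campaign, cut at about 40% in these data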;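 also: 0% = DMSO wells and 100% = unlabeled Bim-BH3 peptide control; higher means more loss of mP so more displacement of Bim peptide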
Target sequence (Q07820 whole entry, looked up): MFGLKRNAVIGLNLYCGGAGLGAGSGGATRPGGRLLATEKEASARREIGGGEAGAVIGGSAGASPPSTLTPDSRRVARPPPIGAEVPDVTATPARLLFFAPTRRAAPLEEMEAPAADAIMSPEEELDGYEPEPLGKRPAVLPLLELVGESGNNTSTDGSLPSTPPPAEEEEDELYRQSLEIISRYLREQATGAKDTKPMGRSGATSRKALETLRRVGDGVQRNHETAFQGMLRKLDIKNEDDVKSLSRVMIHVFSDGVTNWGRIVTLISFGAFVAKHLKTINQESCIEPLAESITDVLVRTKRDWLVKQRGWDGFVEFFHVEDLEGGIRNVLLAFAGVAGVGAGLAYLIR
Mcl-1 Bim block – inhibitors of Bim peptide binding to Mcl-1, primary screen, biochemical, bead-based flow cytometry, multiplex | Induced myeloid leukemia cell differentiation protein Mcl-1 (Homo sapiens), Q07820 | Bim peptide-Mcl-1 binding | inhibition, % at 10 µM | actives 0.1% (n = 190,000); in the data active = inhibition above about 40%;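 also: 0% = no compound tracer wells and 100% = peptide blocker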
EBV gp42 block – Epstein-Barr virus gp42 inhibitors, primary screen, biochemical, uHTS, fluorescence polarization; inhibition, % (tested at 21.74 µM); actives 0.42% (n = 220,000); AID 1085, 2008; Fluorescence polarization binding assay, mP read-out; Glycoprotein 42 (Epstein-Barr virus (strain AG876)), Q1HVG2; in the data active = inhibition above about 50%
Mcl1 Bid PPI – Mcl-1/Bid binding inhibitors, primary screen, biochemical, TR-FRET, 1536-well. TR-FRET Mcl-1/Bid-Dy647 peptide binding. actives 0.97% (n = 220,000). Induced myeloid leukemia cell differentiation protein Mcl-1 (Homo sapiens), Q07820. inhibition, % at 21.7 µM;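 active = compounds that cut the binding signal by more than half at the single screening dose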;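 also: His-tagged Mcl-1 with europium anti-His antibody binding Bid BH3 peptide; 0% = Mcl-1 plus peptide wells and 100% = peptide-only wells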
RBBP9 inhibitor – human RBBP9 inhibitors, primary screen, biochemical, fluorescence polarization, FP-Rh probe, HTS; Serine hydrolase RBBP9 (Homo sapiens), O75884; recombinant RBBP9; inhibition, % at 7.94 µM; actives 0.2% (n = 220,000); AID 1515, 2009;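 active = inhibition above the campaign mean of all tested compounds plus 3 SD, cut at about 14% in these data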;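 also: plate controls were DMSO wells with RBBP9 for no effect and wells lacking RBBP9 protein for full effect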
Target sequence (O75884 whole entry, looked up): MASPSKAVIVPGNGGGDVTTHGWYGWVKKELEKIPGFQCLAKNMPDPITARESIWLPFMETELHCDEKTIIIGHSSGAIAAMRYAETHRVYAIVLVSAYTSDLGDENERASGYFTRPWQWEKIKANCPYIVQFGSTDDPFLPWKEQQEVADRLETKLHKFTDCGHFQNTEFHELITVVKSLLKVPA
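Material: RBBP9 protein. Amount: RBBP9 at 2.5 µM in dispensed solution, before mixing. Schedule: 30 min then 45 min, 25 °C. Medium: Tris buffer pH 8.0, NaCl, Pluronic. Measured by: fluorescence polarization. Measure: percent inhibition from mP, scaled between DMSO and no-protein wells. Replication: one well per compound.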
Mcl1-Noxa inh – Mcl-1/Noxa binding inhibitors, primary screen, biochemical, TR-FRET, 1536-well; TR-FRET Mcl-1/Noxa peptide binding, 2 h; actives 1.5% (n = 220,000); AID 1022, 2008; inhibition, % at 21.7 µM; Induced myeloid leukemia cell differentiation protein Mcl-1 (Homo sapiens), Q07820;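 active = compounds that cut the protein-peptide binding signal by more than 50% relative to plate controls in a single-dose test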;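 also: His-tagged Mcl-1 with rhodamine Noxa BH3 peptide and terbium anti-His antibody; 0% = Mcl-1 plus Noxa peptide wells and 100% = peptide-only wells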
The depositor's hits bear a star; nt = no result given. Only some compounds are listed: those with a hit (about 2.2% of all), similar ones and a draw of the others.

SMILES	MCL1 BIM primary	Mcl-1 Bim block	EBV gp42 block	Mcl1 Bid PPI	RBBP9 inhibitor	Mcl1-Noxa inh
Cc1csc(=O)n1CC(=O)OCC(=O)NCc1ccc(F)cc1	0.1	nt	nt	nt	nt	nt
Cc1c(C(=O)N2CCN(CC(=O)Nc3ccccc3Cl)CC2)oc2ccc(Br)cc12	6.0	nt	nt	nt	nt	nt
Cc1ccccc1NC(=S)N/N=C/c1ccc(O)cc1O	19.5	nt	-8.8	-255.7	1.1	60.2*
O=C(O)c1cc(S(=O)(=O)Nc2ccc(N3CCCCC3)cc2)ccc1Cl	1.8	2.0	9.1	-47.9	-13.5	46.2
Cc1ccc(-n2sc3ccccc3c2=O)cc1	12.6	-10.0	-24.8	-33.6	37.2*	26.5
COc1ccc(N2CCC(CNC(=O)Nc3ccc(C)c(C)c3)C2)cc1 (configuration not stated)	9.3	-4.0	-9.7	3.2	5.9	101.0*
Cc1c(O)ccc2c(CN(C)Cc3ccccc3)cc(=O)oc12	5.7	nt	8.1	-86.1	-7.8	5.9
CCOC(=O)c1nnn(-c2nonc2N)c1CN1CCc2ccccc2C1	3.6	-5.0	4.9	-16.9	-0.2	-6.0
Cc1cn(CCOc2ccc(Cl)cc2)c(=O)[nH]c1=O	-5.9	nt	nt	nt	nt	nt
CC1(C)CC(=O)C2=C(C1)OC(N)=C(C#N)C2c1cccc(OC(=O)c2ccco2)c1 (configuration not stated)	7.3	-5.0	-7.0	97.1*	-7.7	-6.0
CCOc1ccc(-n2c(SCC(=O)Nc3ccc(CC)cc3)nc3n[nH]c(C)c3c2=N)cc1	-0.5	2.0	-13.7	58.9*	-11.0	58.7*
NC(=O)c1ccsc1NC(=O)c1ccc(N2CCCC2=O)cc1	5.2	0.0	8.9	-1.7	-8.2	54.9*
Cc1cccc(NC(=O)CN2C(=O)/C(=C3\SC(=S)N(CC4CCCO4)C3=O)c3ccccc32)c1 (configuration not stated)	3.5	nt	nt	nt	nt	nt
O=C(O)COc1ccccc1O	6.8	-2.0	10.6	-18.7	-4.5	52.0*
Cc1ccc(S(=O)(=O)N[C@H](C(=O)Oc2ccc3c(C(F)(F)F)cc(=O)oc3c2)c2ccccc2)cc1	45.3*	-1.0	12.3	-22.6	-0.3	-10.9
CCOCCCNC(=O)c1c[nH]c2ccc(S(=O)(=O)Nc3cccc(OC)c3)cc2c1=O	-12.1	0.0	-9.6	55.7*	-0.5	39.4
CCc1nnc(NC(=O)c2sc3nc4c(cc3c2N)CCCCC4)s1	8.6	0.0	4.0	2.1	-5.1	48.2
O=C1C2CC=C(Cl)CC2C(=O)N1CCc1c[nH]c2ccccc12 (configuration not stated)	0.5	5.0	-4.4	-46.2	-5.2	19.1
Cc1ccc(S(=O)(=O)N2CCOCC2)cc1C(=O)N1C(=O)c2cccc(N)c2C1=O	31.7	-1.0	35.8	97.2*	0.2	17.0
Cc1cc(C(N)=O)c2ccccc2n1	1.0	0.0	-7.3	-24.3	-5.8	14.5
COc1ccc(OC)c(NC(=O)NNC(=O)COc2ccc(F)cc2F)c1	0.1	nt	nt	nt	nt	nt
CC(C)Cc1nnc(NC(=O)CN2C(=O)NC3(CC(C)CC(C)(C)C3)C2=O)s1 (configuration not stated)	-6.8	nt	nt	nt	nt	nt
Cc1cc(SCC(=O)N/N=C/c2ccc(O)c(O)c2)c(C)cc1Br	28.9	1.0	0.2	23.4	-6.8	60.5*
CCN(CC)C(=O)CN1CCN(c2ncccn2)CC1	3.0	-6.0	3.5	55.8*	-8.1	0.2
CCOC(=O)c1nnn(-c2nonc2N)c1CS(=O)(=O)c1ccccc1	-6.0	-1.0	-6.3	54.6*	-2.6	10.9
SMILES	MCL1 BIM primary	Mcl-1 Bim block	EBV gp42 block	Mcl1 Bid PPI	RBBP9 inhibitor	Mcl1-Noxa inh
CCC1=NN2C(=N)/C(=C/c3cc(C)n(Cc4ccccc4)c3C)C(=O)N=C2S1	-8.9	nt	-3.5	-100.7	-1.0	26.9
CCOC(=O)c1c(N=CN(C)C)c2cc([N+](=O)[O-])cnc2n1C	-3.3	nt	-19.2	-23.6	-4.8	13.2
CCN1CCN(c2ccc(NC(=O)c3ccc4c(c3)[nH]c(=O)n4Cc3ccc(OC)cc3)cc2)CC1	-1.2	-2.0	-8.3	-51.6	-7.0	24.6
Cc1csc2ncnc(N3CCN(C(=S)Nc4ccc(F)cc4F)CC3)c12	10.1	nt	-5.1	89.7*	-1.8	10.8
Cc1ccc2nc3sc(C(=O)Nc4c(C)[nH]c(=O)[nH]c4=O)c(N)c3cc2c1	9.5	-1.0	11.9	-37.4	2.9	56.4*
CC1CN(CC(=O)Nc2cc(S(=O)(=O)N3CCCC3)ccc2Cl)CC(C)O1 (configuration not stated)	1.9	-4.0	-1.2	3.1	-4.6	22.3
CCOc1ccc(CCNC(=O)CSc2cc(=O)n(CC)c3ccccc23)cc1OCC	10.9	-3.0	-2.8	-0.8	-5.5	11.2
S=c1[nH]nc(-c2cc(-c3ccccc3)n[nH]2)n1/N=C/C(Br)=C/c1ccccc1	-11.1	nt	5.5	-93.0	2.1	75.8*
Cc1ccc(-n2c(-c3ccccc3)c[n+]3c2CCC3)cc1	2.7	-1.0	-8.4	-10.8	1.5	51.2*
Cn1cccc1C(=O)OCc1cc(-c2ccco2)on1	-3.9	nt	nt	nt	nt	nt
C=C(C)C(=O)Nc1cccc(C2=NOC3(C2)C[C@@H](C(N)=O)N(C(=O)C2(C)CC2)C3)c1 (some centres not stated)	-14.4	nt	-13.9	-117.6	nt	60.5*
CCOc1ccc(CCNC(=O)COC(=O)c2cc([N+](=O)[O-])ccc2N2CCOCC2)cc1OCC	-21.2	nt	nt	nt	nt	nt
Cc1nc2ccccc2c(=O)n1-c1ccc(F)c(NS(=O)(=O)c2ccccc2F)c1	2.8	nt	nt	nt	nt	nt
CC1=C(SCCC#N)S/C(=C2\SC(C)=C(SCCC#N)S2)S1	16.3	-7.0	-22.5	96.1*	-2.2	74.4*
Cc1cccc(NC(=O)c2cccs2)n1	4.2	5.0	-17.0	-4.8	-8.6	78.3*
CCN(c1ccc(NS(=O)(=O)c2cc(Cl)ccc2Cl)cc1)C(C)C	23.8	-2.0	-12.3	-58.1	-4.9	48.2
O=C(NC(=S)N1CCCc2ccccc21)c1ccc(Cl)cc1	10.4	-5.0	5.3	-53.3	-9.3	50.8*
